Data set [1] has as its system Staphylococcus aureus. Put plainly: Antibacterial activity against Staphylococcus aureus RN4220 ATCC 35556 incubated overnight by microbroth dilution method. In kind it is functional. A digest of the protocol:
(§1)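 Bacteria grown in LB medium. CLSI microbroth dilution in 96-well plates, overnight at 37 °C without shaking. MIC99 taken as the lowest concentration giving complete growth inhibition. Three independent determinations, reported as mean ± SD.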
In general terms: In broth dilution the organism is exposed to a series of concentrations in liquid medium.

The subject of data set [2] is Pseudomonas aeruginosa. Nature of the data set: Antibacterial activity against Pseudomonas aeruginosa PAO1 ATCC 47085 incubated overnight by microbroth dilution method. It counts as functional. A digest of the protocol:
as §1

Data set [3] relates to Escherichia coli. Nature of the data set: Antibacterial activity against Escherichia coli ANS1 incubated overnight by microbroth dilution method. In kind it is functional. A digest of the protocol: as §1
In data set [4] the test system is Staphylococcus aureus. Nature of the data set: Bactericidal activity against Staphylococcus aureus RN4220 ATCC 35556 in exponential-phase assessed as reduction in bacterial burden at 4 times MIC99 after 2 to 6 hrs by time-kill assay. In kind it is functional, organism-based. A digest of the protocol:
(§2)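 Overnight cultures washed and resuspended in PBS, then diluted 100-fold into LB (exponential-phase model) or into 1% PBS (stationary-phase model). Test agent added at 4× MIC99. Incubated at 37 °C with shaking at 200 rpm. CFU counted on LB agar at 0, 2, 4 and 6 h.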

The subject of data set [5] is Staphylococcus aureus. Put plainly: Bactericidal activity against Staphylococcus aureus RN4220 ATCC 35556 in stationary-phase assessed as reduction in bacterial burden at 4 times MIC99 after 2 to 6 hrs by time-kill assay. In kind it is functional, organism-based. The method in brief:
as §2

Data set [6] has as its system Staphylococcus aureus. Put plainly: Bactericidal activity against Staphylococcus aureus RN4220 ATCC 35556 in stationary-phase assessed as reduction in bacterial burden at 4 times MIC99 after 4 hrs by time-kill assay. In kind it is functional. The method in brief:
(§3)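 Overnight LB cultures of RN4220 or PAO1 washed and resuspended in PBS, then diluted 100-fold into LB (exponential phase) or 1% PBS (stationary phase). Compound added at 4× MIC99, and cultures shaken at 200 rpm at 37 °C. Viable counts taken by dilution plating on LB agar at 0, 2, 4 and 6 h.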

Data set [7] has as its system Pseudomonas aeruginosa. Put plainly: Bactericidal activity against Pseudomonas aeruginosa PAO1 ATCC 47085 in exponential-phase assessed as reduction in bacterial burden at 4 times MIC99 upto 6 hrs by time-kill assay. It counts as functional. A digest of the protocol: as §2
Data set [8] has as its system Pseudomonas aeruginosa. Put plainly: Antibiofilm activity against Pseudomonas aeruginosa PAO1 ATCC 47085 after 24 hrs by crystal violet staining-based spectrophotometry. In kind it is functional, organism-based. The method in brief: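 PAO1 grown 2 h in LB at 37 °C with shaking, then diluted 1:1000 in 10% LB-PBS to 3 × 10⁵ CFU/mL. Inoculum mixed with serially diluted compound under pegged lids and incubated 24 h at 37 °C static. Peg biofilms washed, stained 15 min with 0.1% crystal violet, and dye eluted in 95% ethanol and read at 600 nm.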

Data set [9] relates to Caenorhabditis elegans. Nature of the data set: Toxicity in Caenorhabditis elegans N2 assessed as effect on viable eggs production treated at high concentration. In kind it is organism-based. The settings on record: in vivo. A digest of the protocol:
(§4)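 C. elegans N2 kept on NGM agar at 22 °C. Compound mixed into molten NGM agar at 64 μg/mL. L4 adults, L1 juveniles and synchronized eggs transferred onto test plates and held at 22 °C for 96 h. Death, development and egg production checked every 12 h.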

Data set [10] relates to Caenorhabditis elegans. Nature of the data set: Toxicity in juvenile L1 stage of Caenorhabditis elegans N2 assessed as nematode death at 64 ug/ml incubated for 96 hrs measured every 12 hrs. It counts as organism-based. The settings on record: in vivo. The method in brief: as §4
In data set [11] the test system is Pseudomonas aeruginosa. Nature of the data set: Antibacterial activity against Pseudomonas aeruginosa PAO1 ATCC 47085 assessed as increase in outer membrane permeability at 4 times MIC99 by fluorescent probe 1-N-phenylnaphthylamine based fluorescence assay. It counts as functional, organism-based. A digest of the protocol:
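P. aeruginosa PAO1 from a culture at OD600 ~0.5, washed and resuspended in 5 mM HEPES pH 7.2. NPN added to 10 μM final and sodium azide to 10 mM final, then 30 min at room temperature in darkness. Compound added at 4× or 1× MIC99 and NPN fluorescence recorded continuously (ex 350/em 420 nm). Gentamicin at 4× MIC99 as positive control. Three independent experiments.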

In data set [12] the test system is Pseudomonas aeruginosa. Put plainly: Bactericidal activity against Pseudomonas aeruginosa PAO1 ATCC 47085 in stationary-phase assessed as reduction in bacterial burden at 4 times MIC99 after 4 hrs by time-kill assay. It counts as functional, organism-based. The method in brief:
as §2

For data set [13], the system named is Pseudomonas aeruginosa. Nature of the data set: Antibiofilm activity against Pseudomonas aeruginosa PAO1 ATCC 47085 at < 1024 ug/ml after 24 hrs by crystal violet staining-based spectrophotometry. It counts as functional, organism-based. A digest of the protocol: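 PAO1 grown 2 h in LB at 37 °C with shaking, then diluted 1:1000 in 10% LB-PBS to 3 × 10⁵ CFU/mL and mixed with serially diluted compound. Biofilms grown on peg lids 24 h at 37 °C, static. Pegs washed, stained with 0.1% crystal violet for 15 min, dye eluted in 95% ethanol and read at 600 nm. Control was 10% LB-PBS.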

Data set [14] relates to Staphylococcus aureus. Put plainly: Bactericidal activity against Staphylococcus aureus RN4220 ATCC 35556 assessed as reduction in bacterial burden. In kind it is functional, organism-based. The method in brief:
as §3

The test system of data set [15] is Pseudomonas aeruginosa. Nature of the data set: Bactericidal activity against Pseudomonas aeruginosa PAO1 ATCC 47085 assessed as reduction in bacterial burden. It counts as functional, organism-based. The method in brief:
as §3

In brackets after ≈: the same amount, converted by molar mass. Activity calls are given as the source filed them. No cut-off for these calls is given here. Where only a bound is given, the exact number is not on record here.

By MIC99 is commonly meant an inhibitory concentration at the 99% level, which refers to growth in some studies and to a panel of isolates in others. A low value points to higher susceptibility. For `Cl.Cl.O=C(NCCCNCCCCCNCCCNC(=O)Nc1ccccc1)Nc1ccccc1`, the MIC99 in data set [1], in data set [2] and in [3] was over 256 µg/mL throughout.

For `CCn1cc(C(=O)O)c(=O)c2cc(F)c(N3CCNCC3)cc21` [NORFLOXACIN], the MIC99 in [1] came to 0.5 µg/mL (≈ 1.57 µM); in [2], 0.5 µg/mL (≈ 1.57 µM); in [3], 0.25 µg/mL (≈ 0.783 µM). For the same molecule, the result in data set [4] and in data set [8] was Active. For the same molecule, the result in data set [5] was inactive. For the same molecule, the Activity in data set [6] was determined as 2 deltalog10CFU/ml; in [7] it was 4 deltalog10CFU/ml.

In the case of `O=C(NCCCCCCCCCCCCNC(=O)NC(c1ccccc1)c1ccccc1)NC(c1ccccc1)c1ccccc1`, the MIC99 in data set [1], in [2] and in data set [3] was over 256 µg/mL throughout.

Regarding GENTAMICIN [listing 1 of 2 here], the Activity result in [9] and in data set [10] was “Toxic” in each case.

On to `S=C(NCCCCCCCCCCCCNC(=S)NC(c1ccccc1)c1ccccc1)NC(c1ccccc1)c1ccccc1`, for which the MIC99 in [1], in data set [2] and in [3] was over 256 µg/mL throughout.

In the case of GENTAMICIN [listing 2 of 2 here], in data set [11], the outcome was Active.

On to `O=c1[nH]cc(F)c(=O)[nH]1` [FLUOROURACIL], for which the Activity entry in [9] and in data set [10] was “Toxic” in each case.

For `CC1(C)S[C@@H]2[C@H](NC(=O)[C@H](N)c3ccccc3)C(=O)N2[C@H]1C(=O)O` [AMPICILLIN], the values for the MIC99 in data set [1] and in data set [2] were 0.125 µg/mL (≈ 0.358 µM) and 128 µg/mL (≈ 366 µM), respectively. In addition, the result in [4] was Active. Besides, the outcome in data set [5], in [7] and in [12] was inactive.

Turning to `NC[C@H]1O[C@H](O[C@H]2[C@H](O)[C@@H](O[C@H]3O[C@H](CO)[C@@H](O)[C@H](N)[C@H]3O)[C@H](N)C[C@@H]2N)[C@H](O)[C@@H](O)[C@@H]1O` [KANAMYCIN], the figures for the MIC99 in [1], in data set [2] and in [3] were 8 µg/mL (≈ 16.5 µM), 32 µg/mL (≈ 66 µM) and 8 µg/mL (≈ 16.5 µM), respectively. Besides, the outcome in [13], in data set [5], in [7] and in data set [12] was inactive. Moreover, the outcome in data set [4] was Active.

On to `NCCCNCCCCNCCCN` [SPERMINE], for which the MIC99 in [1], in [2] and in data set [3] was over 512 µg/mL each time.

With `Cl.Cl.O=C(NCCCNCCCCCNCCCNC(=O)NCC(c1ccccc1)c1ccccc1)NCC(c1ccccc1)c1ccccc1`, the MIC99 in [1] came to 18.7 µg/mL; in data set [2], 26.7 µg/mL; in data set [3], 4 µg/mL.

For `O=[N+]([O-])c1ccc(O)c([N+](=O)[O-])c1`, the result in data set [14] and in [15] was Active.

Regarding `Cl.Cl.S=C(NCCCNCCCCCNCCCNC(=S)NCCC(c1ccccc1)c1ccccc1)NCCC(c1ccccc1)c1ccccc1`, the MIC99 in [1] came to 9.3 µg/mL; in [2], 32 µg/mL; in data set [3], 10 µg/mL.

Turning to `Cl.Cl.O=C(NCCCNCCCCCNCCCNC(=O)NC(c1ccccc1)c1ccccc1)NC(c1ccccc1)c1ccccc1`, the MIC99 in data set [1] worked out at 10.7 µg/mL; in data set [2], 13.3 µg/mL; in data set [3], 6 µg/mL.

As for COLISTIN, the figures for the MIC99 in [1] and in [2] were over 16 µg/mL and under 0.125 µg/mL, respectively. In addition, the result in data set [14] and in [15] was Active.

On to `Cl.Cl.S=C(NCCCNCCCCCNCCCNC(=S)NCc1ccccc1)NCc1ccccc1`, for which the MIC99 in [1] is 32 µg/mL; in [2] it was 256 µg/mL; in [3], 32 µg/mL.

Consider `CN(C)[C@@H]1C(O)=C(C(N)=O)C(=O)[C@@]2(O)C(O)=C3C(=O)c4c(O)cccc4[C@@](C)(O)[C@H]3C[C@@H]12`, for which, in data set [8], the outcome was Active.

Consider `Cl.Cl.O=C(NCCCNCCCCCNCCCNC(=O)NCc1ccccc1)NCc1ccccc1`, for which the MIC99 in data set [1] worked out at 107 µg/mL; in data set [2] it was 213 µg/mL; in data set [3] it was 64 µg/mL.

Regarding `O=C(NCCCCCCCCCCCNC(=O)NCCC(c1ccccc1)c1ccccc1)NCCC(c1ccccc1)c1ccccc1`, the MIC99 in data set [1], in [2] and in data set [3] was over 256 µg/mL throughout.

In the case of `S=C(NCCCNCCCCNCCCNC(=S)NCCC(c1ccccc1)c1ccccc1)NCCC(c1ccccc1)c1ccccc1`, the figures for the MIC99 in data set [1], in data set [2] and in data set [3] were 4.9 µg/mL (≈ 6.91 µM), 29.2 µg/mL (≈ 41.2 µM) and 10.4 µg/mL (≈ 14.7 µM), respectively.

For the molecule `Cl.Cl.O=C(NCCCNCCCCCNCCCNC(=O)NCCC(c1ccccc1)c1ccccc1)NCCC(c1ccccc1)c1ccccc1`, the MIC99 stood at 13.3 µg/mL in data set [1], 26.7 µg/mL in data set [2] and 6 µg/mL in data set [3].

Take `NCCCCNCCCN` [SPERMIDINE]: the MIC99 in data set [1], in [2] and in data set [3] was over 512 µg/mL in each case.

With `S=C(NCCCNCCCCNCCCNC(=S)NC(c1ccccc1)c1ccccc1)NC(c1ccccc1)c1ccccc1`, the MIC99 in data set [1] was 3.8 µg/mL (≈ 5.82 µM); in data set [2], 10.4 µg/mL (≈ 15.9 µM); in data set [3] it was 6.2 µg/mL (≈ 9.49 µM).

Turning to `O=C(NCCCNCCCCNCCCNC(=O)NCC(c1ccccc1)c1ccccc1)NCC(c1ccccc1)c1ccccc1`, the MIC99 in [1] came out at 11.3 µg/mL (≈ 17.4 µM); in [2], 18.6 µg/mL (≈ 28.7 µM); in data set [3], 4.4 µg/mL (≈ 6.78 µM).

Turning to `O=C(NCCCCCCCCCCCCNC(=O)NCC(c1ccccc1)c1ccccc1)NCC(c1ccccc1)c1ccccc1`, the MIC99 in data set [1], in data set [2] and in [3] was over 256 µg/mL in each case.

Turning to `Cl.Cl.S=C(NCCCNCCCCCNCCCNC(=S)NC(c1ccccc1)c1ccccc1)NC(c1ccccc1)c1ccccc1`, the MIC99 in data set [1] came out at 6.7 µg/mL; in data set [2], 13.3 µg/mL; in data set [3] it was 6 µg/mL.

Source of the values: ChEMBL document CHEMBL3804769, “Antibacterial Diamines Targeting Bacterial Membranes” (J Med Chem, 2016).
